The values below come from ChEMBL document CHEMBL1140057, “Design, synthesis, and evaluation of novel organophosphorus inhibitors of bacterial ureases” (J Med Chem, 2008).

Experiment [1] is described as follows: Inhibition of Bacillus pasteurii CCM 2056 urease by steady state kinetic study. Further details: species or system Sporosarcina pasteurii. Put shortly: (§1)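 Assay at 30 °C in 3 mM phosphate pH 7.0 with 2-100 mM urea. Ammonia read by Berthelot indophenol at 650 nm. Enzyme-inhibitor preincubated 30 min before urea, or diluted 30-fold from a concentrated mix. Ki* from linear regression, triplicates.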

Experiment [2] is described as follows: Inhibition of Proteus vulgaris CCM 1956 urease by steady state kinetic study. The essentials: as §1
The target in the next experiment is Urease (Helicobacter pylori, UniProt Q0PXQ5). Nature of the experiment: Inhibition of Helicobacter pylori urease.
Experiment [3] in a line: Inhibition of Klebsiella aerogenes urease.

Chain of Urease (Q0PXQ5 whole entry): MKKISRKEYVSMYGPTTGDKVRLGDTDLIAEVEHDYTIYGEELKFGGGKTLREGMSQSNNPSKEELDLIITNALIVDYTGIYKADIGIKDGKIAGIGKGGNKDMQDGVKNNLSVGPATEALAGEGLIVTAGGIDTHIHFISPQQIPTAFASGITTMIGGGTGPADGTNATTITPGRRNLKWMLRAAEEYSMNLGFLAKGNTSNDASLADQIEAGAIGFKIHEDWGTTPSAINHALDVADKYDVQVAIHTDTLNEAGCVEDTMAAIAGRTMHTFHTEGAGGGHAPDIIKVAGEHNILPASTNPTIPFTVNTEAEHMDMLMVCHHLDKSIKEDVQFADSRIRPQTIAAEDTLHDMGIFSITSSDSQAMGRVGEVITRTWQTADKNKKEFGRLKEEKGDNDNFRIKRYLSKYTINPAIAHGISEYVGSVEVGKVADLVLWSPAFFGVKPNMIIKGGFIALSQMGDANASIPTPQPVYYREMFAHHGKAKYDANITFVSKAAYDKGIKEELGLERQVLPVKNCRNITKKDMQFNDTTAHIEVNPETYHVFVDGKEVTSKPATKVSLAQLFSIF

In experiment [1], `CP(=O)(O)CNC(=O)[C@@H](N)CO` had an IC50 of 150 µM and an inhibition constant Ki of 37 µM. In experiment [2], this compound returned an IC50 of 342 µM and a Ki of 41 µM.

For the compound `CP(=O)(O)CNC(=O)[C@@H](N)Cc1ccccc1`, the results for the IC50 in experiment [1] and in experiment [2] were 600 µM and 754 µM, respectively. The inhibition constant (Ki) in experiment [1] was found to be 215 µM; in experiment [2] it was 176 µM.

In experiment [1], `CP(O)(=S)CNC(=O)OCc1ccccc1` (configuration not stated) returned a 50% inhibitory concentration (IC50) of 112 µM and an inhibition constant Ki of 17.5 µM. In experiment [2], this compound had an IC50 of 158 µM and a Ki of 14 µM.

In experiment [1], `CC(C)[C@H](N)C(=O)NCP(C)(=O)O` registered an IC50 of 485 µM and an inhibition constant Ki of 120 µM. Also, in experiment [2], the IC50 was 617 µM and the Ki was found to be 208 µM.

On to `CP(=O)(O)CNC(=O)[C@@H](N)COCc1ccccc1`, for which the results for the IC50 in experiment [1] and in experiment [2] were 80 µM and 183 µM, respectively. Further, the Ki came out at 25 µM in experiment [1] and 32.6 µM in experiment [2].

As to `CP(=O)(O)CNC(=O)OCc1ccccc1`, in experiment [1], half-maximal inhibition (IC50) was put at 123 µM and the Ki came to 43 µM. In experiment [2], this compound yielded an IC50 of 319 µM and an inhibition constant Ki of 65 µM.

In experiment [1], `CP(O)(=S)CNC(=O)CNC(=O)OCc1ccccc1` (configuration not stated) registered a 50% inhibitory concentration (IC50) of 1.8 µM and a Ki of 0.17 µM. Also, in experiment [2], the half-inhibitory concentration (IC50) is 3.1 µM and the affinity, expressed as Ki, was 0.45 µM.

On to `NCC(=O)NCC(=O)NO`, for which the IC50 at Urease was 0.79 µM.

In experiment [1], `CP(=O)(O)CNC(=O)CN` came in with an IC50 of 60 µM and an inhibitory constant (Ki) of 21 µM. In experiment [2], this compound displayed a concentration for half-maximal inhibition (IC50) of 86 µM and a Ki of 30 µM.

In experiment [1], `CP(=O)(O)CNC(=O)CNC(=O)OCc1ccccc1` displayed an IC50 of 450 µM and an inhibition constant (Ki) of 135 µM. In experiment [2], this compound came in with a half-inhibitory concentration (IC50) of 640 µM and a Ki of 178 µM.

In experiment [3], `CC(=O)NO` [ACETOHYDROXAMIC ACID] came in with a Ki of 2.6 µM.

As to `CP(=O)(O)CN` [AMINOMETHYL(METHYL)PHOSPHINIC ACID], the IC50 in experiment [1] was found to be 1100 µM; in experiment [2] it was 2530 µM. Also, the inhibition constant (Ki) was determined as 340 µM in experiment [1] and 425 µM in experiment [2].

Consider `CNCP(C)(=O)O` [METHYL((METHYLAMINO)METHYL)PHOSPHINIC ACID], for which, in experiment [1], the IC50 is 60 µM and the Ki amounted to 18 µM. Besides, in experiment [2], the IC50 came out at 153 µM and affinity was put at a Ki of 27 µM.

The compound `NP(N)(=O)Oc1ccccc1` [PHENYL PHOSPHORDIAMIDATE] registered a Ki in experiment [1] of 0.0006 µM. This counts as sub-nanomolar.
